Screening results from PubChem.
Cl transport mod: KCC2 (human) Cl- transport modulation; Q9H2X9; KCC2 cells, thallium flux FluoZin-2 fluorescence; B-score of Tl+ flux slope (higher = more flux/activation; lower = inhibition) at 10 µM; 2.2% of 190,000 active;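 active = thallium flux slope and its plate-corrected score both differing from the plate sample mean at a set confidence after two filtering rounds, in either direction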;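 also: slope of fluorescence scaled to starting intensity during 10 to 20 s after thallium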
ROMK primary: human ROMK K+ channel modulation, primary screen. P48048. Tet-inducible ROMK, thallium flux fluorescence; actives lie on both sides. B-score at 10 µM. 2% of 130,000 active. AID 1918;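 active = signal ratio slope over the read window, or its plate-corrected B-score, at least 3 SD from the plate mean, either direction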;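 also: B-score of the F/F0 ratio slope over 7 to 12 s after thallium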
Target sequence (P48048 whole entry, looked up): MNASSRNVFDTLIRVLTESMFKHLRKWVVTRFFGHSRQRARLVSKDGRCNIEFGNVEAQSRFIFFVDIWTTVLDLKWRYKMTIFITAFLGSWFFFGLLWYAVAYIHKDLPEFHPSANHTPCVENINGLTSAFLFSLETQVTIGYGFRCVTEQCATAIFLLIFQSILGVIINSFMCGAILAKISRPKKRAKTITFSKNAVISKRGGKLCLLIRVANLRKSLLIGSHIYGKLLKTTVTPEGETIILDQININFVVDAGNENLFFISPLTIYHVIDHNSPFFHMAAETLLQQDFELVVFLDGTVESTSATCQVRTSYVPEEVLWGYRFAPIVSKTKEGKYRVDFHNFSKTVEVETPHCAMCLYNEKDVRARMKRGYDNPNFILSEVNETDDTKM
DTT redox prof: compounds producing H2O2 with reducing agent – biochemical, NIH compound library profiling, artefact control for MLSCN library redox annotation, primary screen; activation, % at 10 µM; AID 878; 0.03% of 200,000 active; DTT-dependent redox cycling H2O2, phenol red/HRP absorbance; 100% = 100 µM peroxide control, 0% = buffer;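 active = activation of at least 50% relative to the plate's high and low controls in the primary single-dose screen; inactive = activation below 50%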;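 also: compound incubated with DTT at 0.8 mM final as the reducing agent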
Dynein cargo inh: blocks dynein driven cargo transport along microtubules; 3617.4 mouse cells, GR-EGFP nuclear translocation imaging; test concentration mostly 20 µM; stimulated with dexamethasone, 1 µM; stronger effect = lower value; z-score, hits read low; 0.47% of 220,000 active;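 active = plate z-score of nuclear minus cytoplasmic receptor signal below a set negative limit, without overly bright fluorescence or cell loss, cut at about -3.5 in these data, passing the limit was not always enough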;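 also: z-score of nuclear minus cytoplasmic ring GR-EGFP intensity difference per well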
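Medium: Induction medium lacking tetracycline, stripped serum | Probe or stimulus: 1.0 µM final dexamethasone stimulus | Schedule: 48 h induction, then 1 h compound, then 30 min agonist, 37 °C | Signal: Automated 10x imaging of fixed Hoechst-stained cells | Evaluation: Per-cell GR-EGFP intensity, nucleus versus surrounding cytoplasmic ring, well-averaged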
Autophagy mod: autophagy modulation, high-content screen; MEF GFP-LC3 puncta imaging; test concentration mostly 10 µM; calls only at 10 µM (by protocol); 0.98% of 190,000 active; AID 463193;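 active = percentage of spot-positive cells more than 3 SD above its plate mean, without a fluorescence outlier flag or 80% toxicity; inconclusive = no clear call, values can overlap the other calls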;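 also: spot-positive cell cutoff set from DMSO-treated cells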
KCC2 sec1: KCC2 (human) modulation, secondary assay; HEK293-KCC2, thallium flux, FluoZin2 fluorescence; stronger effect = higher value; AID 1713; shares compounds with Cl transport mod; normalised thallium flux (F/F0 slope) at 10 µM; 15% of 3,700 active;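 active = thallium flux slope above the same plate's solvent-only control mean plus 3 SD; inconclusive = the two replicate wells disagree; inactive = no significant difference from solvent-only control wells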
KCC2 bumet counter: thallium flux persisting under bumetanide in KCC2 cells, counter-screen secondary assay | shares compounds with Cl transport mod | HEK293-KCC2 + bumetanide/ouabain, thallium flux FluoZin2; stronger effect = higher value | normalized thallium flux at 10 µM | 49% of 3,700 active | AID 1714;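 active = thallium entry rate above the same plate's blocked-transporter control wells by more than 3 SD; inconclusive = the two repeat wells disagree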;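 also: raw slope of fluorescence over initial fluorescence between 10 and 20 s after thallium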
KCC2 secondary2: confirmation of human KCC2 transport modulators | normalized thallium flux at 10 µM | HEK293-KCC2, thallium flux FluoZin2 fluorescence; actives lie on both sides; F/F0 rise rate, 10–20 s post-thallium | shares compounds with Cl transport mod | 23% of 3,700 active | AID 1715;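 active = thallium flux slope more than 3 SD above or below the plate's solvent-only control mean, mostly below; inconclusive = the two repeat wells disagreed; inactive = no significant shift from solvent-only controls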;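 also: raw slope with 0.1% DMSO as baseline and bumetanide as block control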
HEK293 Tl flux: parental HEK flux effect, counter-screen; shares compounds with Cl transport mod; HEK293 parental cells, thallium flux FluoZin2, ouabain; baseline-ratio fluorescence slope, 10–20 s after thallium; thallium flux rate (normalised fluorescence) at 10 µM; 46% of 3,700 active; AID 1716;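 active = thallium flux rate significantly above the same plate's solvent-only control wells, beyond their mean plus 3 SD; inconclusive = the two replicate wells gave conflicting results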
KCC2 ouabain: confirmation of human KCC2 modulators with ouabain; shares compounds with Cl transport mod; HEK293-KCC2, thallium flux FluoZin2 fluorescence; bidirectional: low = inhibitor, high = activator; raw Tl+ flux slope (below DMSO = inhibition, above = activation) at 10 µM; 48% of 3,700 active;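 active = thallium flux slope beyond 3 SD from same-plate DMSO control mean in most replicates, usually higher, sometimes lower; inconclusive = repeat tests gave conflicting results; inactive = no significant difference from controls in most replicates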;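 also: slope of initial-normalized fluorescence between seconds 10 and 20 after thallium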
HEK293 Tl flux2: parental HEK flux effect, counter-screen 2 | HEK293 parental, thallium flux FluoZin-2 fluorescence slope | shares compounds with Cl transport mod | thallium flux slope at 10 µM | 33% of 3,700 active;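 active = thallium flux slope above the same plate's solvent-control mean plus 3 SD in both duplicate wells; inconclusive = duplicate wells that disagreed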;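 also: run without ouabain in cells lacking the KCC2 cotransporter; slope of fluorescence scaled to its starting value between 10 and 20 s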
* marks the source's active call; other numbers are inactive results; i = inactive; ? = inconclusive; . = not tested or not shown. Hits are enriched below; roughly 4.1% of the tested compounds scored in any of these assays.

SMILES	Cl transport mod	ROMK primary	DTT redox prof	Dynein cargo inh	Autophagy mod	KCC2 sec1	KCC2 bumet counter	KCC2 secondary2	HEK293 Tl flux	KCC2 ouabain	HEK293 Tl flux2
CCn1c(=O)c2cc(C(=O)N(C)c3cc(C)ccc3OC)sc2c2ccccc21	-3*	0.14	.	0.35	.	0.0085	?	0.033	0.0056*	0.019	?
CC(=O)Nc1sc(-c2ccccc2)nc1-c1ccccc1	0.046	.	-1	-0.48	i	.	.	.	.	.	.
Cc1nnsc1C(=O)N1CCC(CO)(Cc2ccccc2Cl)CC1	-0.55	.	.	-0.51	.	.	.	.	.	.	.
CCCCOC(=O)C1=C(C)NC2=C(C(=O)CCC2)C1c1cc(OC)ccc1OC (stereo unspecified)	7.5*	.	0	-0.58	i	0.0071	0.0056	0.029	0.0065	0.019	0.0092
CC(=O)N1CCN(c2ccc(NC(=O)c3ccc(Br)o3)cc2Cl)CC1	0.52	-0.53	0	0.56	i	.	.	.	.	.	.
c1ccc(OCCOc2cccc3cccnc23)cc1	-1.6	-0.02	0	0.71	i	.	.	.	.	.	.
NC(=O)c1cccc2ccccc12	0.15	.	.	0.18	.	.	.	.	.	.	.
CSc1ccc(NC(=O)NCCN2CCc3ccccc3C2)cc1	-3.9*	.	0	-1.1	i	0.014	0.0051	0.025*	0.0072	0.015	0.0099
O=C(O)/C=C/c1cn(Cc2ccccc2Cl)nc1-c1ccccc1	-5.1*	.	.	-0.82	.	0.0066	0.0044	0.024*	0.0073	0.011*	0.01
CCOC(=O)Cc1csc(NC(=S)NC(=O)CC(C)C)n1	8.8*	-0.14	0	0.81	i	?	0.04*	0.03	0.014*	0.036*	0.011*
CCOc1cc2[nH]c(=S)n(C3CC3)c(=O)c2cc1OCC	1.2	-0.033	0	-0.93	i	.	.	.	.	.	.
CCOC(=O)Cc1csc(NC(=S)NC(=O)c2cccc([N+](=O)[O-])c2)n1	9.6*	0.069	0	1.1	i	0.014*	0.034*	0.036	0.014*	0.034*	0.011
Cc1cc2cc(CN(CCCO)S(=O)(=O)c3cccc4nsnc34)c(=O)[nH]c2cc1C	-1.1	.	3	-0.58	i	.	.	.	.	.	.
CCN(CC)S(=O)(=O)c1cccc(NC(=O)COC(=O)CCC(=O)c2ccc(F)cc2)c1	-0.64	-1.7	-1	-0.13	i	.	.	.	.	.	.
CCN1/C(=C/C(C)=O)Sc2ccc(OC)cc21	-0.11	.	0	-0.94	i	.	.	.	.	.	.
O=C(O)/C=C/c1cn(Cc2ccccc2)nc1-c1ccc(Cl)cc1	-4.7*	0.24	-1	-2.1	i	?	0.006	?	0.0062	0.012*	0.01
COc1cc2c3c(c1)c(N=NC(N)=S)c(O)n3C(C)(C)C=C2C	21*	.	.	-0.052	.	?	0.026*	0.037	0.017*	?	0.014*
Cc1[nH]n(-c2ccccc2)c(=O)c1/C=N/c1nn[nH]n1	0.63	0.12	-1	0.64	i	.	.	.	.	.	.
Cc1cccc(NC(=O)CN2C(=O)N/C(=C/c3cc(C)n(C(C)C)c3C)C2=O)c1	0.46	-0.36	1	-0.37	i	.	.	.	.	.	.
CCOCCCNC(=O)CN1C(=O)/C(=C\c2ccc(C)cc2)Sc2ccccc21	-4.1	-1.7	0	-0.1	i	.	.	.	.	.	.
O=C(N/N=C/C1CC=CCC1)c1cc2ccccc2cc1O (stereo unspecified)	4.4*	-0.87	1	-0.41	i	?	0.029*	0.036	0.015*	?	0.012*
CCc1ccc(OCCNC(=O)c2cc(SC)ccc2Cl)cc1	-6.3*	0.067	3	0.18	i	0.0067	0.0053	0.025*	0.0071	?	0.011
O=C(c1ccc(N2CCCCC2)c([N+](=O)[O-])c1)N1CCOCC1	-0.48	-0.058	0	-0.27	i	.	.	.	.	.	.
C=CCNC(=O)NC(=O)CSc1nnc(C(F)(F)F)n1C	0.9	.	0	-0.48	i	.	.	.	.	.	.
CC1CCN(C(=O)c2ccc(SCc3ccccc3F)c([N+](=O)[O-])c2)CC1	-3.4*	-0.11	0	0.56	i	0.0068	0.0052	0.025*	0.008	?	0.0097
SMILES	Cl transport mod	ROMK primary	DTT redox prof	Dynein cargo inh	Autophagy mod	KCC2 sec1	KCC2 bumet counter	KCC2 secondary2	HEK293 Tl flux	KCC2 ouabain	HEK293 Tl flux2
O=C(Nc1nnc(-c2ccccc2Cl)o1)c1cc2cc([N+](=O)[O-])ccc2s1	6.6*	0.49	-1	-0.26	i	0.0055	0.015*	0.034	0.016*	?	0.017*
COC(=O)Cn1c(=N)n(CCN2CCCCC2)c2ccccc21	0.18	.	2	-0.73	i	.	.	.	.	.	.
Cc1ccc(-n2nnnc2SCC(=O)N2CCc3ccccc3C2)cc1	-3.6*	0.59	-5	-0.037	i	0.0075	0.0059	0.028	0.0071	0.021*	0.011
COc1cc(C(=O)Nc2cccc3cccnc23)cc(OC)c1OC	-1.8	.	2	1.4	i	.	.	.	.	.	.
Oc1c(I)cc(Cl)c2cccnc12	77*	.	0	0.62	i	0.0079	0.1*	0.067*	0.11*	0.11*	0.041*
Cc1cc(C(F)(F)F)n2nc(-c3cnn(C)c3C(F)(F)F)c(Br)c2n1	-0.9	-0.51	0	-0.57	i	.	.	.	.	.	.
NNC(=O)CCC(=O)Nc1ccccc1	-0.42	-0.032	-3	-0.55	i	.	.	.	.	.	.
Cc1c(C=O)c(C=O)c(C)n1Cc1ccccc1	.	.	0	0.11	i	.	.	.	.	.	.
Fc1ccccc1-n1c(-c2ccc3ccccc3n2)n[nH]c1=S	4.5*	-0.033	-1	0.059	i	0.011	0.022*	?	?	?	0.012
CC(C)Cn1c(C(C)C)nc([N+](=O)[O-])c1Sc1ccc(Cl)cn1	-1.3	0.017	1	-0.013	i	.	.	.	.	.	.
COC(=O)c1c(NC(=S)Nc2cc(OC)c(Cl)cc2OC)sc2c1CCCCC2	6.9*	0.31	0	-0.5	i	0.015*	0.025*	0.034	0.011*	0.024	?
